PAFAH2 FP inh – PAFAH2 (human) inhibition; recombinant PAFAH2, FP-rhodamine activity probe, fluorescence polarization; inhibition, % at 3.39 µM; actives 0.99% (n = 340,000); AID 492956;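 active = inhibition above the mean over all tested compounds plus 3 SD, cut at about 30% in these data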;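 also: inhibitors block probe labeling of enzyme so polarization drops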
pPAFAH inh – inhibitors of human plasma PAF acetylhydrolase (pPAFAH). Q13093. recombinant pPAFAH, FP-rhodamine probe fluorescence polarization. inhibition, % at 3.39 µM. actives 1.5% (n = 330,000). AID 463082;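 active = inhibition above the mean inhibition across the screen plus 3 SD, cut at about 25% in these data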;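 also: inhibitors block binding of the rhodamine activity-based probe so polarization drops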
ARFGAP1 inh – inhibitors of rat ARFGAP1; Q62848; Arfgap1-stimulated ARF1 GTP hydrolysis, GDP FP detection; inhibition, % at 16.5 µM; actives 0.26% (n = 360,000);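 active = inhibition above a per-plate limit, mean inhibition of low control wells plus 3 SD, cut at about 25% in these data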
Target sequence (Q62848 1-136 limits assumed): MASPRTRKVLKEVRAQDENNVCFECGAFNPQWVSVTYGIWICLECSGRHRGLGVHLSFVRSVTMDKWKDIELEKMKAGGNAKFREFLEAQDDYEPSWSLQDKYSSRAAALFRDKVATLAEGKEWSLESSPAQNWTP
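Material: rat Arfgap1 GAP domain (His6, aa 1-136), purified enzyme. Also added: human ARF1(Δ1-17)-GTP substrate. Compound dosing: 16.5 µM single point, 1.26% DMSO. Timing: enzyme reaction 120 min at 25 °C after 20 min preincubation. Signal: GDP detection by fluorescence polarization. Read-out basis: percent inhibition of GAP-stimulated GDP formation, scaled between DMSO and no-Arfgap1 medians.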
ASAP1 inh – blocks human ASAP1-stimulated Arf1 GTP hydrolysis; Q9ULH1; GDP FP detection; AID 624377; actives 0.19% (n = 360,000); inhibition, % at 16.5 µM; in the data active = inhibition above about 25%
PAFAH1B3 FP inh – blocks human PAF acetylhydrolase 1B catalytic subunit 3; Q15102; AID 492972; inhibition, % at 3.39 µM; actives 0.28% (n = 340,000); recombinant PAFAH1B3, FP-rhodamine probe, fluorescence polarization;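 active = inhibition above the screen-wide average of all tested compounds plus 3 SD, cut at about 25% in these data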
Target sequence (Q15102 whole entry, looked up): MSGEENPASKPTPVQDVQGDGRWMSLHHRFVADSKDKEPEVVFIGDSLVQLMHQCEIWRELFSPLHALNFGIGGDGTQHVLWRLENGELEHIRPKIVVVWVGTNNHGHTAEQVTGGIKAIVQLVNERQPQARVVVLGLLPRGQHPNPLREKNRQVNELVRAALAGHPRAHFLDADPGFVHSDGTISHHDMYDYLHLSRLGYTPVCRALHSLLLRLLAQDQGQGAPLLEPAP
PAFAH1B2 inh – PAFAH1B2 (human) inhibition; P68402; recombinant PAFAH1B2, FP-rhodamine activity probe, fluorescence polarization; inhibition, % at 3.39 µM; actives 1.2% (n = 340,000);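 active = inhibition above the mean of all tested compounds plus 3 SD, cut at about 24% in these data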
Target sequence (P68402 whole entry, looked up): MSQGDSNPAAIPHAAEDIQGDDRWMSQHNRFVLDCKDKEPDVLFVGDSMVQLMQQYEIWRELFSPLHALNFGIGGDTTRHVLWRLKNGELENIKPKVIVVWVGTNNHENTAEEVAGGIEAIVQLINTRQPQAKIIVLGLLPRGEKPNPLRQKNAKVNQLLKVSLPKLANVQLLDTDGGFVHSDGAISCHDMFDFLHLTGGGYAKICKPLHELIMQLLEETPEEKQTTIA
ASAP1 inh confirm – confirmation of human ASAP1 inhibitors. shares compounds with ASAP1 inh. ASAP1-stimulated Arf1 GTPase, GDP fluorescence polarization. inhibition, % at 16.5 µM. actives 37% (n = 620);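 active = mean inhibition over triplicates exceeds the hit threshold derived for the earlier primary screening run, cut at about 25% in these data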
Large screens that a line does not name were inactive (follow-up assays come after a bar, where shown). Rows were chosen to be rich in hits. Some 2.8% of all compounds tested hit in one or more screens of this group.

Fc1ccc(Nc2nc(-c3ccncc3)nc3ccccc23)cc1F	ASAP1 inh 38 | ASAP1 inh confirm 36
O=C(c1ccco1)[C@@H]1[C@@H]2C(=O)N(c3ccc(Br)cc3)C(=O)[C@@H]2C2c3ccccc3C=CN21 (some centres undefined)	none (no result: pPAFAH inh)
O=C(COC(=O)c1cnccn1)NC1CCCc2ccccc21 (centres undefined)	ASAP1 inh 48 | ASAP1 inh confirm inactive
CS(=O)(=O)N1CCN(c2ccccc2NC(=S)NC(=O)c2ccco2)CC1	none
CC1(OC(=O)CCc2ccccc2)C(=O)C=C2C=C(c3ccc(C#N)cc3)N(Cc3ccccc3)C=C2C1=O (centres undefined)	none
CC1CCCN(CCCNC(=O)c2nn(C)c3c2CS(=O)(=O)c2ccccc2-3)C1 (centres undefined)	none
CC1(C)CC(CCC(=O)Nc2ccc(S(N)(=O)=O)cc2)C(=O)O1 (centres undefined)	ASAP1 inh 25 | ASAP1 inh confirm inactive
Cc1ccc(Cl)c2sc(NC(=O)C3=COCCO3)nc12	ASAP1 inh 27 | ASAP1 inh confirm inactive
O=C(CC1C[C@H](C(=O)N2CCCCC2)[C@@]2(CCc3ccccc3)c3[nH]c4ccccc4c3CCN2C1=O)NCCCn1ccnc1 (some centres undefined)	none
COc1ccc(-c2nc3c(Cl)cc(C(F)(F)F)cn3c2Cc2cccc(F)c2)cc1OC	none (no result: PAFAH2 FP inh, pPAFAH inh, PAFAH1B3 FP inh, PAFAH1B2 inh)
O=C(NCC1CCCO1)c1ccc[nH]1 (centres undefined)	ASAP1 inh 27 | ASAP1 inh confirm inactive
Cc1ccc(CO/N=C/C2=C(Cl)c3ccccc3CC2)cc1	none
CCOC(=O)C1=CCN(S(=O)(=O)c2ccc(Cl)cc2)C1c1cccc(Cl)c1 (centres undefined)	none (no result: PAFAH2 FP inh, pPAFAH inh, PAFAH1B3 FP inh, PAFAH1B2 inh)
CCc1ccc(OCC(=O)N2CCc3ccccc32)cc1	ASAP1 inh 26 | ASAP1 inh confirm inactive
Cc1[nH]c2ccccc2c1CC(=O)Nc1ccc(Nc2cccnc2)c(Br)c1	ASAP1 inh 27 (no result: PAFAH2 FP inh, pPAFAH inh, PAFAH1B3 FP inh, PAFAH1B2 inh) | ASAP1 inh confirm inactive
CCC(=O)Nc1ccc2c(c1)OC[C@@H](C)N(C(=O)c1ccccn1)C[C@@H](C)[C@@H](OC)CN(C)C2=O	none (no result: PAFAH2 FP inh, pPAFAH inh, PAFAH1B3 FP inh, PAFAH1B2 inh)
COc1cc2nc(NCCCN3CCN(C)CC3)n3nc(-c4ccccc4)nc3c2cc1OC	ASAP1 inh 36 | ASAP1 inh confirm inactive
COc1ccc(-n2c3nc4ccccc4nc3c3c(=N)oc(C)nc32)cc1	ASAP1 inh 30 | ASAP1 inh confirm inactive
Cn1nc(C(C)(C)C)cc1NC(=O)C1(C)CCN1C(=O)C1(c2ccccc2)CC1 (centres undefined)	ASAP1 inh 25 (no result: PAFAH2 FP inh, pPAFAH inh, PAFAH1B3 FP inh, PAFAH1B2 inh) | ASAP1 inh confirm inactive
CC(=O)c1ccc(NC(=O)C(C)OC(=O)CCN=C2NS(=O)(=O)c3ccccc32)cc1 (centres undefined)	none
Cc1noc(C)c1COc1cccc(C(=O)OCC(=O)NC(=O)c2ccc(OC(F)F)cc2)c1	ASAP1 inh 30 | ASAP1 inh confirm inactive
Cc1ccc(S(=O)(=O)NCCC(=O)N2CCN(S(=O)(=O)c3ccccc3)CC2)cc1C	none
CC(=O)Nc1ccc(Sc2ccc([N+](=O)[O-])o2)cc1	ASAP1 inh 31 (no result: pPAFAH inh) | ASAP1 inh confirm inactive
COc1ccccc1NS(=O)(=O)c1cc(NC(=O)/C=C/c2cccs2)ccc1N1CCOCC1	ASAP1 inh 32 | ASAP1 inh confirm inactive
O=C(COc1ccccc1[N+](=O)[O-])Nc1ccc(NC(=O)c2cc3ccccc3o2)cc1	none
CCN(CC(=O)Nc1ccc(NC(C)=O)cc1)C(=O)C1(c2ccccc2)CC1	none
O=C(C1CCC(CNS(=O)(=O)c2ccccc2)CC1)N1CCCCC1 (centres undefined)	ASAP1 inh 28 | ASAP1 inh confirm inactive
O=C(Oc1ccc(Br)cc1)C1CCN(C2=NS(=O)(=O)c3ccccc32)CC1	ASAP1 inh 25 (no result: pPAFAH inh) | ASAP1 inh confirm inactive
N/C(=N\N=C\c1ccnc2ccccc12)SC1CC(=O)N(c2ccc(Br)cc2)C1=O (centres undefined)	ASAP1 inh 61 | ASAP1 inh confirm 88
C=CCN(c1ccccc1OC)S(=O)(=O)c1cccc(C(=O)OCC(=O)N2CCOCC2)c1	ASAP1 inh 76 | ASAP1 inh confirm inactive
COc1ccc(NC2CC(=O)N(c3cccc([N+](=O)[O-])c3)C2=O)cc1 (centres undefined)	none
CC1CCN(C(=O)c2[nH]cnc2C(=O)N[C@@H](C)C(=O)OCc2ccccc2)CC1	ASAP1 inh 25 | ASAP1 inh confirm inactive
COc1cccc(OCC(=O)NNC(=O)Cc2cccs2)c1	none
CCOC(=O)N1CCN(C(=O)CN2C(=O)NC(c3ccccc3)(c3ccccc3)C2=O)CC1	none
COc1ccc(C)cc1NC(=O)Cn1c(=O)oc2ccccc21	none
C=CC[C@@H](CC(=O)N[C@@H](CO)Cc1ccccc1)C(=O)N[C@H](COC(=O)[C@@H](CC=C)Cc1ccc(F)cc1)Cc1c[nH]c2ccccc12	ASAP1 inh 32 | ASAP1 inh confirm inactive
Cn1c(SCC(=O)NC2CCCC2)nc2c(c1=O)SCC2	ASAP1 inh 28 | ASAP1 inh confirm inactive
COC(=O)c1c(-c2ccc(OC)cc2)sc2ccccc12	none (no result: PAFAH2 FP inh, ARFGAP1 inh, ASAP1 inh, PAFAH1B3 FP inh, PAFAH1B2 inh)
O=C(Cc1ccccc1)O/N=C1\CCCc2ccccc21	ASAP1 inh 26 | ASAP1 inh confirm inactive
Cc1cc(NC(=O)C(C)SCC(=O)OCc2ccc([N+](=O)[O-])cc2)no1 (centres undefined)	none
CC1(C(=O)Nc2ccc3ccccc3c2)CCC(=O)N1C1CCN(Cc2ccccc2)CC1 (centres undefined)	none (no result: PAFAH2 FP inh, pPAFAH inh, PAFAH1B3 FP inh, PAFAH1B2 inh)
COc1ccc(-c2[nH]ncc2/C=N\NC(=O)c2ccc(Br)o2)cc1OC	ASAP1 inh 25 | ASAP1 inh confirm inactive
NC(=O)c1c(N)[nH]c(C(=O)c2ccccc2)c1-c1ccc(Br)cc1	none (no result: PAFAH2 FP inh, pPAFAH inh, PAFAH1B3 FP inh, PAFAH1B2 inh)
N#Cc1ccc(C(S(=O)(=O)Cc2ccccc2)S(=O)(=O)Cc2ccccc2)cc1	none (no result: PAFAH2 FP inh, pPAFAH inh, PAFAH1B3 FP inh, PAFAH1B2 inh)
CCOC(=O)C1(C)CCN1C(=O)c1ccc2ccccc2c1 (centres undefined)	none (no result: PAFAH2 FP inh, pPAFAH inh, PAFAH1B3 FP inh, PAFAH1B2 inh)
O=C(Nc1ccc(CSc2ccccc2)cc1)c1ccco1	ASAP1 inh 25 | ASAP1 inh confirm inactive
O=C(Nc1ccccc1Br)C1CCN(S(=O)(=O)c2cccs2)CC1	none
CCN(CC)c1nc(N)c2c(N)nc(OC)cc2c1C#N	ASAP1 inh 34 | ASAP1 inh confirm inactive
O=C(COc1ccc(/C=N/NC(=O)c2cc3ccccc3o2)cc1Br)Nc1ccccc1	ASAP1 inh 75 | ASAP1 inh confirm 84
Cc1cc(C)c(S(=O)(=O)c2ccccc2)c(OC(=O)c2c(F)cccc2F)n1	ASAP1 inh 26 | ASAP1 inh confirm inactive
O=C(O)COc1ccccc1/C=N/NC(=O)Cc1csc(Nc2cccc(C(F)(F)F)c2)n1	ASAP1 inh 37 (no result: PAFAH2 FP inh, PAFAH1B3 FP inh, PAFAH1B2 inh) | ASAP1 inh confirm inactive

Screening results from PubChem.
